Test results reported in ChEMBL document CHEMBL3600364, “Modification of N-(6-(2-methoxy-3-(4-fluorophenylsulfonamido)pyridin-5-yl)-[1,2,4]triazolo[1,5-a]pyridin-2-yl)acetamide as PI3Ks inhibitor by replacement of the acetamide group with alkylurea” (Bioorg Med Chem, 2015).

What was measured:
[1] = tested on: U-87 MG; assay: Cytotoxicity against human U87MG cells after 72 hrs by MTT assay; assay type: functional, cell-based, U-87MG ATCC
Summary of the method: (§1)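 Cells (1500–4000/well) were plated for 24 h, then exposed to serial concentrations for 72 h at 1% DMSO final. MTT was added for 4 h, formazan dissolved in DMSO, and OD read at 490 nm. IC50 (μM) came from three experiments run in triplicate.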

[2] = tested on: HCT-116; assay: Cytotoxicity against human HCT116 cells after 72 hrs by MTT assay; assay type: functional, cell-based; conditions: HCT-116, 72 h; summary of the method: as §1
[3] = tested on: MCF7; assay: Cytotoxicity against human MCF7 cells after 72 hrs by MTT assay; assay type: functional, cell-based; conditions: MCF7, 72 h; summary of the method: as §1
[4] = tested on: A549; assay: Cytotoxicity against human A549 cells after 72 hrs by MTT assay; assay type: functional, cell-based; conditions: A549, 72 h; summary of the method: as §1
[5] = target: Serine/threonine-protein kinase mTOR (Homo sapiens, UniProt P42345); assay: Inhibition of mTOR (unknown origin) assessed as reduction of ATP level after 40 mins by luciferase based luminescence assay
Summary of the method: (§2)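 Each enzyme was tested separately: PI3Kα (p110α/p85α), β (p110β/p85α), γ (p110γ/PIK3R5), δ (p110δ/p85α) or mTOR, with L-α-phosphatidylinositol substrate. […] was measured by luciferase luminescence. Inhibition was normalized to no-compound and no-enzyme controls, and IC50 obtained from dose-response fits.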

[6] = Acute toxicity in po dosed mouse; assay type: organism-based; conditions: in vivo
Summary of the method: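 Mouse acute oral toxicity (20.1 ± 1.9 g) by up-and-down procedure per OECD guideline 425. Compound dissolved in NMP, diluted with PEG400 and H2O (NMP/PEG400/H2O 1:8:1 v/v), given orally. Starting dose 50 mg/kg or 100 mg/kg depending on compound, slope factor sigma 0.12. Dosing stopped per AOT425StatPgm stopping rules.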

[7] = target: T1, Phosphatidylinositol 4,5-bisphosphate 3-kinase catalytic subunit alpha isoform (Homo sapiens, UniProt P42336); assay: Ratio of BEZ235 IC50 to compound IC50 for PI3Kalpha (unknown origin) assessed as reduction of ATP level after 40 mins by luciferase based luminescence assay
[8] = target: T2, Phosphatidylinositol 4,5-bisphosphate 3-kinase catalytic subunit delta isoform (Homo sapiens, UniProt O00329); assay: Inhibition of PI3Kdelta (unknown origin) assessed as reduction of ATP level after 40 mins by luciferase based luminescence assay; summary of the method: as §2
T2 sequence (O00329 whole entry): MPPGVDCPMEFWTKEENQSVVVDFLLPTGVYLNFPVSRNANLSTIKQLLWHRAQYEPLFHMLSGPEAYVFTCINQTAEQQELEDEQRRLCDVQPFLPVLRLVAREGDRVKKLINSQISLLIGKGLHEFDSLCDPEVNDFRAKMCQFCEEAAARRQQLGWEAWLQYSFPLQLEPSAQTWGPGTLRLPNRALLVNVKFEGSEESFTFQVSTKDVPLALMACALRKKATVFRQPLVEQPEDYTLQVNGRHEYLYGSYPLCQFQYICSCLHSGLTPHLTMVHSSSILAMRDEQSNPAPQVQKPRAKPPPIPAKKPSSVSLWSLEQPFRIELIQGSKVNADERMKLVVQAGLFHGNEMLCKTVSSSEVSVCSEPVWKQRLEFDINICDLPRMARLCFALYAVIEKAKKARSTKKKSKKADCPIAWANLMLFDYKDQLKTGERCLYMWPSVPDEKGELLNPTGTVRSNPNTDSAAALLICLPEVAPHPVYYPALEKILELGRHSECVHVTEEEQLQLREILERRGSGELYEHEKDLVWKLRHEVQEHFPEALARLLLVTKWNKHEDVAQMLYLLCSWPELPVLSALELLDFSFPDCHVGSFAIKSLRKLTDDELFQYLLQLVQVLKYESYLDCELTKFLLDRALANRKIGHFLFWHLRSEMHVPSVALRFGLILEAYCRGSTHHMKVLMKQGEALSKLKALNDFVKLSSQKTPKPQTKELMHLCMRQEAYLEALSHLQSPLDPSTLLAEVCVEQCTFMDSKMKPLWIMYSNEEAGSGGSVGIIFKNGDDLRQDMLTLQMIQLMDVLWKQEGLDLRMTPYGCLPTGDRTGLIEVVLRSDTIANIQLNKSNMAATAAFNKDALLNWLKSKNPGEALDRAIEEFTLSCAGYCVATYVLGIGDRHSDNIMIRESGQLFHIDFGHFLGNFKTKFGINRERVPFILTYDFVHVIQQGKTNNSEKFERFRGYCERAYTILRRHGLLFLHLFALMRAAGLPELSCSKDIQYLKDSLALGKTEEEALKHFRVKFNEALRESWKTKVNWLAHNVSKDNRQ

[9] = target: T1, Phosphatidylinositol 4,5-bisphosphate 3-kinase catalytic subunit alpha isoform; assay: Inhibition of PI3Kalpha (unknown origin) assessed as reduction of ATP level after 40 mins by luciferase based luminescence assay
[10] = tested on: HCT-116; assay: Ratio of BEZ235 IC50 to compound IC50 for human HCT116 cells; assay type: functional
[11] = Ratio of compound LD50 to compound B LD50 for po dosed mouse; assay type: ADME, organism-based; conditions: in vivo
[12] = tested on: CCRF S-180; assay: Antitumor activity against mouse S180 cells xenografted in mouse assessed as inhibition of tumor growth at 5 mg/kg, po […] for 8 days relative to control; assay type: functional; conditions: CCRF S-180, po, 192 h, read-out: GI
Summary of the method: (§3)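 Mice (20.3 ± 1.6 g) were given 3×10^6 S180 cells subcutaneously in the flank and randomized the next day into groups of 8. Dosing was oral, once daily for 8 days, in NMP/PEG400/H₂O (1:6:3), with a solvent-only group as control. Body weight was recorded daily. On day 9, tumors were excised and weighed, and tumor-weight inhibitory ratio was calculated.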

[13] = tested on: CCRF S-180; assay: Antitumor activity against mouse S180 cells xenografted in mouse assessed as inhibition of tumor growth at 30 mg/kg, po […] for 8 days relative to control; assay type: functional; conditions: CCRF S-180, po, 192 h, read-out: GI; summary of the method: as §3
[14] = tested on: Mus musculus; assay: Toxicity in mouse S180 cells xenografted in mouse assessed as change in body weight at 5 to 30 mg/kg, po qd for 8 days; assay type: organism-based, CCRF S-180; conditions: in vivo, 192 h; summary of the method: as §3
[15] = tested on: CCRF S-180; assay: Antitumor activity against mouse S180 cells xenografted in mouse assessed as inhibition of tumor growth at 10 mg/kg, po […] for 8 days relative to control; assay type: functional; conditions: CCRF S-180, po, 192 h, read-out: GI; summary of the method: as §3

T1 sequence (P42336 whole entry, canonical isoform): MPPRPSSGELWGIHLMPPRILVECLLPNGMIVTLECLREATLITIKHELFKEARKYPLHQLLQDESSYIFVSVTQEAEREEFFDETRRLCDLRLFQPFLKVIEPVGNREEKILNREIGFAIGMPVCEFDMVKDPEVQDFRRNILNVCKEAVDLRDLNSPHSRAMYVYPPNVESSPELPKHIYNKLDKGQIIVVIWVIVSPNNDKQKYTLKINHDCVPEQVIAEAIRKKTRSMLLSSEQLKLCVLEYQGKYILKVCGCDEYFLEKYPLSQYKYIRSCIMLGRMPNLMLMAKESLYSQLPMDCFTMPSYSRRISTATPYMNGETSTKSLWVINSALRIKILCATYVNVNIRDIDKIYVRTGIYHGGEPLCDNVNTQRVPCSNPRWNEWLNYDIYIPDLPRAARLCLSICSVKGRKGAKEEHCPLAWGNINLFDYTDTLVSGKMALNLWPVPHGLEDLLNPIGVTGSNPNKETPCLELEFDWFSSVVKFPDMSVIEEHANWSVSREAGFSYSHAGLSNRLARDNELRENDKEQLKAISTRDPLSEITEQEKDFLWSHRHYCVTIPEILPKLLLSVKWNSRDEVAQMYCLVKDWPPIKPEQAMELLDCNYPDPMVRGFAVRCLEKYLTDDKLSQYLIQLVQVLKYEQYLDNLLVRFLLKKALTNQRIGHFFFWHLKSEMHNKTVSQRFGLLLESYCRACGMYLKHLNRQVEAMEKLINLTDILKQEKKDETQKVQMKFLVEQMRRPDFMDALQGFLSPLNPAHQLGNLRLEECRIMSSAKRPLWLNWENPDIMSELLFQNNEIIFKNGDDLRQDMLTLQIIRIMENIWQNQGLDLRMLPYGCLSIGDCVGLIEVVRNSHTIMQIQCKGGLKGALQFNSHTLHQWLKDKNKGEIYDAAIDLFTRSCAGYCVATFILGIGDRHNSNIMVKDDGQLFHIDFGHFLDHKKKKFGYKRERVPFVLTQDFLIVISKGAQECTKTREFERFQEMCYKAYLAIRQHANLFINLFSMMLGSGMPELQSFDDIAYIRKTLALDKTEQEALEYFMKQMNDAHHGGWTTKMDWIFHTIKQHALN

SMILES | IC50 [1] [nM] | IC50 [2] [nM] | IC50 [3] [nM] | IC50 [4] [nM] | further results
COc1ncc(-c2ccc3nc(NC(=O)N(C)C)nn3c2)cc1NS(=O)(=O)c1ccc(F)cc1 | 1780 | 760 | 1560 | 1190 | 
COc1ncc(-c2ccc3nc(NC(=O)NCC(=O)N4CCCCC4)nn3c2)cc1NS(=O)(=O)c1ccc(F)cc1 | 740 | 130 | 570 | 2060 | 
COc1ncc(-c2ccc3nc(NC(=O)N4CCCC4)nn3c2)cc1NS(=O)(=O)c1ccc(F)cc1 | 1690 | 1290 | 1660 | 3570 | 
COc1ncc(-c2ccc3nc(NC(=O)NCCN4CCCCC4)nn3c2)cc1NS(=O)(=O)c1ccc(F)cc1 | 1080 | 150 | 200 | 610 | 
COc1ncc(-c2ccc3nc(NC(=O)NCCN4CCN(C)CC4)nn3c2)cc1NS(=O)(=O)c1ccc(F)cc1 | 760 | 260 | 500 | 1050 | 
COc1ncc(-c2ccc3nc(NC(=O)NCC(=O)N4CCOCC4)nn3c2)cc1NS(=O)(=O)c1ccc(F)cc1 | 3260 | 490 | 630 | 2570 | 
CCN(CC)CCNC(=O)Nc1nc2ccc(-c3cnc(OC)c(NS(=O)(=O)c4ccc(C)cc4)c3)cn2n1 | 670 | 170 | 410 | 730 | 
CCN(CC)CCNC(=O)Nc1nc2ccc(-c3cnc(OC)c(NS(=O)(=O)c4ccc(F)cc4F)c3)cn2n1 | 1060 | 140 | 740 | 980 | 
COc1ncc(-c2ccc3nc(NC(=O)NC4CC4)nn3c2)cc1NS(=O)(=O)c1ccc(F)cc1 | 540 | 90 | 300 | 210 | IC50 [5]: 275 nM; LD50 [6]: 118 mg/kg; Ratio IC50 [7]: 8; IC50 [8]: 16 nM; IC50 [9]: 7 nM; Ratio IC50 [10]: 3; selectivity ratio [11]: 4
COc1ncc(-c2ccc3nc(NC(=O)NCCN4CCOCC4)nn3c2)cc1NS(=O)(=O)c1ccc(F)cc1 | 560 | 130 | 210 | 420 | 
CCN(CC)CCNC(=O)Nc1nc2ccc(-c3cnc(OC)c(NS(=O)(=O)c4ccc(Cl)cc4)c3)cn2n1 | 760 | 120 | 680 | 680 | 
COc1ncc(-c2ccc3nc(NC(=O)NCC(=O)N4CCCC4)nn3c2)cc1NS(=O)(=O)c1ccc(F)cc1 | 1000 | 140 | 2130 | 2190 | 
CCCNC(=O)Nc1nc2ccc(-c3cnc(OC)c(NS(=O)(=O)c4ccc(F)cc4)c3)cn2n1 | 420 | 150 | 360 | 220 | LD50 [6]: 156 mg/kg; selectivity ratio [11]: 5
COc1ncc(-c2ccc3nc(NC(C)=O)nn3c2)cc1NS(=O)(=O)c1ccc(F)cc1 |  |  |  |  | LD50 [6]: 28 mg/kg
COc1ncc(-c2ccc3nc(NC(=O)NCCN(C)C)nn3c2)cc1NS(=O)(=O)c1ccc(F)cc1 | 980 | 220 | 560 | 800 | 
CNC(=O)Nc1nc2ccc(-c3cnc(OC)c(NS(=O)(=O)c4ccc(F)cc4)c3)cn2n1 | 640 | 180 | 250 | 230 | 
Cn1c(=O)n(-c2ccc(C(C)(C)C#N)cc2)c2c3cc(-c4cnc5ccccc5c4)ccc3ncc21 [DACTOLISIB] | 770 | 290 | 260 | 280 | 
COc1ncc(-c2ccc3nc(NC(=O)NCCN4CCCC4)nn3c2)cc1NS(=O)(=O)c1ccc(F)cc1 | 1120 | 230 | 380 | 960 | 
CCN(CC)CCNC(=O)Nc1nc2ccc(-c3cnc(OC)c(NS(=O)(=O)c4ccc(F)cc4)c3)cn2n1 | 720 | 180 | 370 | 760 | IC50 [5]: 123 nM; LD50 [6]: 513 mg/kg; Ratio IC50 [7]: 3; inhibition in vivo at 5 mg/kg [12]: 37.3%; inhibition in vivo at 30 mg/kg [13]: 53.6%; Activity [14]: Non-toxic; IC50 [8]: 12 nM; IC50 [9]: 14 nM; inhibition in vivo at 10 mg/kg [15]: 49%; selectivity ratio [11]: 18
